In ChEMBL document CHEMBL1149659 (Bioorg Med Chem Lett, 2007):
In brackets after ≈: the same amount, converted by molar mass. Activity calls are given as the source filed them. The calls are words filed in the database; no cut-off is given here.

Tests used:
3T3-L1 (Mus musculus) = experiment: Inhibition of [1-14C]sodium acetate uptake in mouse 3T3-L1 cells at 2 uM
3T3-L1 [1] = experiment: Inhibition of mouse 3T3-L1 cell differentiation at 2 uM
[2] = molecular target: T1, Peroxisome proliferator-activated receptor gamma (Homo sapiens) (UniProt P37231); experiment: Antagonist activity at pioglitazone-stimulated PPARgamma transcriptional activity in U2OS cells at 1 uM; format: functional, cell-based
T1 sequence (whole entry): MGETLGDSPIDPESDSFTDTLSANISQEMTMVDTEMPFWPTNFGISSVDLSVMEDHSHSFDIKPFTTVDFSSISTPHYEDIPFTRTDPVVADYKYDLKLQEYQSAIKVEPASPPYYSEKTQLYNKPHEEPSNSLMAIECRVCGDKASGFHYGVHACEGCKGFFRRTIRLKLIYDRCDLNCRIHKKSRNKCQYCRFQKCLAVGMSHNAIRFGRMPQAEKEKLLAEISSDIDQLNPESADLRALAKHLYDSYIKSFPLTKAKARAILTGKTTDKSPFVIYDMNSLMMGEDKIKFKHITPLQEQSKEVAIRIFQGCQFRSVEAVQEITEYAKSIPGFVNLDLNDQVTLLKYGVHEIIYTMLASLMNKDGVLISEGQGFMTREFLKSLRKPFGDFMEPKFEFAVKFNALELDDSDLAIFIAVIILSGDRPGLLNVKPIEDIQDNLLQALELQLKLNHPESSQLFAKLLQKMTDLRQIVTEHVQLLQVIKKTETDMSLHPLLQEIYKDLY
How it was run: (§1)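 U2OS cells transfected with PPARγ expression plasmid, matching reporter plasmid and pCMV-β-galactosidase as internal control; reporter transcriptional activity measured with or without 1 μM pioglitazone stimulation; means of triplicate cultures.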

3T3-L1 [3] = experiment: Inhibition of mouse 3T3-L1 cell differentiation by oil-red O staining method; format: functional
How it was run: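 Insulin-induced differentiation of 3T3-L1 pre-adipocytes into adipocytes; reduction in oil-red O stained cells judged under a microscope to give minimal inhibitory concentration.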

3T3-L1 [4] = experiment: Inhibition of mouse 3T3-L1 cell differentiation assessed as minimal effective concentration by oil-red O staining method
[5] = molecular target: T2, Peroxisome proliferator-activated receptor gamma (Homo sapiens, UniProt P37231); experiment: Binding affinity to PPARgamma
T2 sequence (P37231 whole entry): T1 sequence (whole entry)

3T3-L1 [6] = experiment: Stimulation of mouse 3T3-L1 cells differentiation at 2 to 4 uM in presence of guanosine; format: functional, cell-based
How it was run: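 3T3-L1 cells with 50 μM guanosine added to suppress IMPDH-related effects; adipocyte differentiation stimulation examined at 2–4 μM.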

[7] = molecular target: T1, Peroxisome proliferator-activated receptor gamma (Homo sapiens); experiment: Activation of PPARgamma transcriptional activity in U20S cells at 0.01 to 1 uM; format: functional, cell-based; conditions: U2OS
How it was run: as §1

| SMILES | Activity (3T3-L1 [1]) | further results |
| --- | --- | --- |
| COC(=O)CC/C(C)=C/Cc1c(O)c2c(c(C)c1OC(=O)c1ccncc1)COC2=O | inactive | inhibition (3T3-L1 (Mus musculus)): 3% |
| COC(=O)CC/C(C)=C/Cc1c(O)c2c(c(C)c1OC(=O)c1cccnc1)COC2=O | inactive | – |
| COCCOCOc1c(C/C=C(\C)CCC(=O)OC)c(OC(=O)c2cccnc2)c(C)c2c1C(=O)OC2 | inactive | – |
| COc1c(C)c2c(c(OC)c1C/C=C(\C)CCC(=O)O)C(=O)OC2 | inactive | – |
| CCOC(=O)COc1c(C)c2c(c(O)c1C/C=C(\C)CCC(=O)OC)C(=O)OC2 | inactive | inhibition (3T3-L1 (Mus musculus)): 0% |
| COc1c(C)c2c(c(OC(C)=O)c1C/C=C(\C)CCC(=O)O)C(=O)OC2 | Active | inhibition (3T3-L1 (Mus musculus)): 86%; Activity [2]: Active |
| CCOC(=O)COc1c(C)c2c(c(OCOCCOC)c1C/C=C(\C)CCC(=O)OC)C(=O)OC2 | inactive | – |
| C/C(=C\Cc1c(O)c(C)c2c(c1O)C(=O)OC2)CCC(=O)O | inactive | – |
| COC(=O)CC/C(C)=C/Cc1c(O)c(C)c2c(c1OS(=O)(=O)c1ccc(C)cc1)C(=O)OC2 | inactive | – |
| COC(=O)CC/C(C)=C/Cc1c(O)c2c(c(C)c1OC)COC2=O | Active | Activity [2]: Active |
| COC(=O)CC/C(C)=C/Cc1c(O)c(C)c2c(c1O)C(=O)OC2 | inactive | – |
| COC(=O)CC/C(C)=C/Cc1c(OC)c(C)c2c(c1OS(=O)(=O)c1ccc(C)cc1)C(=O)OC2 | inactive | – |
| C/C=C/C1=CC(=O)[C@@H](O)[C@@H]1O [TERREIN] | – | MIC (3T3-L1 [3]): 81 µM (≈ 12.5 µg/mL) |
| COC(=O)CC/C(C)=C/Cc1c(OC)c(C)c2c(c1OC)C(=O)OC2 | inactive | – |
| COCCOCOc1c(C/C=C(\C)CCC(=O)OC)c(O)c(C)c2c1C(=O)OC2 | inactive | inhibition (3T3-L1 (Mus musculus)): 10% |
| COc1c(C)c2c(c(O)c1C/C=C(\C)CCC(=O)O)C(=O)OC2 [MYCOPHENOLIC ACID] | Active | Activity (3T3-L1 [4]): 0.2 µM; Kd [5]: 110 µM; Activity (3T3-L1 [6]): Active; Activity [2]: Active; Activity [7]: Active |
| COCCOCOc1c(C/C=C(\C)CCC(=O)OC)c(OC(=O)c2ccncc2)c(C)c2c1C(=O)OC2 | inactive | – |
